# Source: ChEMBL document CHEMBL1629579, “Correlating echinocandin MIC and kinetic inhibition of fks1 mutant glucan synthases for Candida albicans: implications for interpretive breakpoints” (Antimicrob Agents Chemother, 2009)
# Numbered stars: 1 amine (or outer) side, 2 acyl side, 3 side chain; on linkers, the order of the positions; unused ones are H or OH. Bridge positions count the residues as written; N and C are the ends. Square brackets hold non-standard residues; d marks the D form. Peptide text beside a SMILES is read from it. * marks the point of attachment. pTerphenylCO(4''-OnC5H11) = CCCCCOc1ccc(-c2ccc(-c3ccc(C(=O)*)cc3)cc2)cc1; Orn(4R-OH,5R-OH) = O=C([C@H](C[C@@H](O)[C@@H](O)N[*:3])N[*:1])[*:2]; hTyr(3S-OH,4S-OH) = N[C@H](C(=O)O)[C@H](O)[C@@H](O)c1ccc(O)cc1; Pro(3S-OH,4S-Me) = C[C@H]1CN[C@H](C(=O)O)[C@H]1O; Hyp = O=C(O)[C@@H]1C[C@@H](O)CN1
# Assays:
# Candida albicans [1] = assay: Activity at Candida albicans 1002 1,3-beta-D-glucan synthase subunit FKS1p
# How it was run: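 Glucan synthase from cells grown at 37°C with vigorous shaking to early stationary phase in YPD. Membrane enzyme enriched by product entrapment. Serial echinocandin dilutions; ANF controls held 1% DMSO. Reaction started by adding enzyme, run 60 min at 25°C in a filtration polymerization assay, stopped on ice. IC50 from a variable-slope sigmoidal fit; means of three repetitions on separate days.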
# [2] = Inhibition of Candida albicans 90 1,3-beta-D-glucan synthase subunit FKS1p G4082R mutant
# How it was run: (§1)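 Enzyme is product-entrapped 1,3-β-D-glucan synthase, enriched from membranes of each strain grown at 37°C with shaking in YPD broth to early stationary phase. Filtration polymerization assay uses [3H]UDPG, started by adding enzyme and run 60 min at 25°C. Echinocandins are added as serial dilutions, with 1% DMSO controls for anidulafungin. IC50 is from a variable-slope sigmoidal fit; values are triplicate arithmetic means.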
# Candida albicans [3] = assay: Activity at Candida albicans 121 1,3-beta-D-glucan synthase subunit FKS1p G4082A mutant
# How it was run: (§2)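 Product-entrapped 1,3-β-D-glucan synthase from cells grown in YPD at 37°C to early stationary phase. Wells held 50 mM HEPES pH 7.5, 10% glycerol, 1.5 mg/ml BSA, 25 mM KF, 1 mM EDTA, 25 μM GTP-γ-S, 1 μg enzyme and [3H]UDPG (0.015–2 mM). Reactions ran 60 min at 25°C. Vmax and Km came from Lineweaver-Burke plots, in triplicate.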
# Candida albicans [4] = assay: Antimicrobial activity against Candida albicans 205 harboring FKS1 T1933C mutant gene and FKS1 hotspot1 S645P mutant gene by M27-A3 method in presence of 50% human serum; assay type: functional
# How it was run: (§3)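 Broth microdilution per CLSI M27-A3 in RPMI 1640, done in triplicate on three separate days. Each strain was tested with and without 50% human serum. C. krusei ATCC 6258 and C. parapsilosis ATCC 22019 served as QC strains. Arithmetic means are reported, and geometric means were used for comparison.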
# [5] = Inhibition of Candida albicans 149 1,3-beta-D-glucan synthase subunit FKS1p G1942T mutant; how it was run: as §1
# Candida albicans [6] = assay: Antimicrobial activity against Candida albicans 122 harboring FKS1 C1946A mutant gene and FKS1 hotspot1 P649H mutant gene by M27-A3 method; assay type: functional; how it was run: as §3
# Candida albicans [7] = assay: Activity at Candida albicans A15-10 1,3-beta-D-glucan synthase subunit FKS1p T1933C mutant
# Candida albicans [8] = assay: Antimicrobial activity against Candida albicans 5415 harboring FKS1 T1933C mutant gene and FKS1 hotspot1 S645P mutant gene by M27-A3 method; assay type: functional; how it was run: as §3
# [9] = Inhibition of Candida albicans 194 1,3-beta-D-glucan synthase subunit FKS1p C1934T/G4082R mutant; how it was run: as §1
# Candida albicans [10] = assay: Activity at Candida albicans 90 1,3-beta-D-glucan synthase subunit FKS1p G4082R mutant; how it was run: as §2
# Candida albicans [11] = assay: Antimicrobial activity against Candida albicans 90 harboring FKS1 G4082R mutant gene and FKS1 hotspot2 R1361R/H mutant gene by M27-A3 method; assay type: functional; how it was run: as §3
# [12] = Inhibition of Candida albicans 2762 1,3-beta-D-glucan synthase subunit FKS1p T1922C mutant; how it was run: as §1
# Candida albicans [13] = assay: Antimicrobial activity against Candida albicans SC5314 by M27-A3 method; assay type: functional
# How it was run: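 Broth microdilution per CLSI M27-A3 in RPMI 1640, with and without 50% human serum, in triplicate. C. krusei ATCC 6258 and C. parapsilosis ATCC 22019 served as quality-control strains. MIC reported as arithmetic mean of three repetitions on separate days.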
# [14] = Inhibition of Candida albicans 121 1,3-beta-D-glucan synthase subunit FKS1p G4082A mutant; how it was run: as §1
# Candida albicans [15] = assay: Antimicrobial activity against Candida albicans 121 harboring FKS1 G4082A mutant gene and FKS1 hotspot2 R1361H mutant gene by M27-A3 method in presence of 50% human serum; assay type: functional; how it was run: as §3
# [16] = Inhibition of Candida albicans 3107 1,3-beta-D-glucan synthase subunit FKS1p; how it was run: as §1
# [17] = Inhibition of Candida albicans 1002 1,3-beta-D-glucan synthase subunit FKS1p
# How it was run: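 Product-entrapped glucan synthase from YPD-grown cells (37°C, early stationary phase) in a filtration polymerization assay with [3H]UDPG. Echinocandin serial dilutions were added, with 1% DMSO in controls for anidulafungin. Reactions were started with enzyme, run 60 min at 25°C and stopped on ice. IC50 came from a variable-slope sigmoidal fit, in triplicate.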
# Candida albicans [18] = assay: Antimicrobial activity against Candida albicans 194 harboring FKS1 C1934T/G4082R mutant gene and FKS1 hotspot1 S645F mutant gene and FKS1 hotspot2 R1361R/H mutant gene by M27-A3 method; assay type: functional; how it was run: as §3
# Candida albicans [19] = assay: Antimicrobial activity against Candida albicans 149 harboring FKS1 G1942T mutant gene and FKS1 hotspot1 D648Y mutant gene by M27-A3 method in presence of 50% human serum; assay type: functional; how it was run: as §3
# Candida albicans [20] = assay: Antimicrobial activity against Candida albicans 119 harboring FKS1 T1921C mutant gene and FKS1 hotspot1 F641L mutant gene by M27-A3 method in presence of 50% human serum; assay type: functional; how it was run: as §3
# Candida albicans [21] = assay: Antimicrobial activity against Candida albicans 119 harboring FKS1 T1921C mutant gene and FKS1 hotspot1 F641L mutant gene by M27-A3 method; assay type: functional; how it was run: as §3
# Candida albicans [22] = assay: Antimicrobial activity against Candida albicans 85 harboring FKS1 C1934T mutant gene and FKS1 hotspot1 S645F mutant gene by M27-A3 method in presence of 50% human serum; assay type: functional; how it was run: as §3
# Candida albicans [23] = assay: Antimicrobial activity against Candida albicans 177 harboring FKS1 T1922C mutant gene and FKS1 hotspot1 F641S mutant gene by M27-A3 method in presence of 50% human serum; assay type: functional; how it was run: as §3
# Candida albicans [24] = assay: Activity at Candida albicans 5415 1,3-beta-D-glucan synthase subunit FKS1p T1933C mutant; how it was run: as §2
# Candida albicans [25] = assay: Activity at Candida albicans 205 1,3-beta-D-glucan synthase subunit FKS1p T1933C mutant; how it was run: as §2
# Candida albicans [26] = assay: Antimicrobial activity against Candida albicans 1002 by M27-A3 method in presence of 50% human serum; assay type: functional; how it was run: as §3
# Candida albicans [27] = assay: Antimicrobial activity against Candida albicans 89 harboring FKS1 C1934A mutant gene and FKS1 hotspot1 S645Y mutant gene by M27-A3 method; assay type: functional; how it was run: as §3
# Candida albicans [28] = assay: Antimicrobial activity against Candida albicans 5415 harboring FKS1 T1933C mutant gene and FKS1 hotspot1 S645P mutant gene by M27-A3 method in presence of 50% human serum; assay type: functional; how it was run: as §3
# [29] = Inhibition of Candida albicans 3795 1,3-beta-D-glucan synthase subunit FKS1p; how it was run: as §1
smiles,measurement,setting,value
"CCCCCOc1ccc(-c2ccc(-c3ccc(C(=O)N[C@H]4C[C@@H](O)[C@@H](O)NC(=O)[C@@H]5[C@@H](O)[C@@H](C)CN5C(=O)[C@H]([C@@H](C)O)NC(=O)[C@H]([C@H](O)[C@@H](O)c5ccc(O)cc5)NC(=O)[C@@H]5C[C@@H](O)CN5C(=O)[C@H]([C@@H](C)O)NC4=O)cc3)cc2)cc1 [ANIDULAFUNGIN] ({pTerphenylCO(4''-OnC5H11)}-[Orn(4R-OH,5R-OH)]T[Hyp][hTyr(3S-OH,4S-OH)]T[Pro(3S-OH,4S-Me)]; lactam 1-C)",Km,Candida albicans [1],122 µM
same,Vmax,Candida albicans [1],5.8 nmol/min
same,IC50,[2],0.0406 µg/mL
same,Ki,[2],0.0485 µg/mL
same,Km,Candida albicans [3],129 µM
same,Vmax,Candida albicans [3],4.41 nmol/min
same,MIC,Candida albicans [4],8 µg/mL
same,IC50,[5],0.0933 µg/mL
same,Ki,[5],0.17055 µg/mL
same,MIC,Candida albicans [6],0.67 µg/mL
same,Km,Candida albicans [7],91 µM
same,Vmax,Candida albicans [7],3.26 nmol/min
same,MIC,Candida albicans [8],2 µg/mL
same,IC50,[9],0.782 µg/mL
same,Ki,[9],0.29924 µg/mL
same,Km,Candida albicans [10],31 µM
same,Vmax,Candida albicans [10],2.36 nmol/min
same,MIC,Candida albicans [11],0.25 µg/mL
same,IC50,[12],1.085 µg/mL
same,Ki,[12],4.48127 µg/mL
same,MIC,Candida albicans [13],0.08 µg/mL
same,IC50,[14],0.07599 µg/mL
same,Ki,[14],0.08457 µg/mL
same,MIC,Candida albicans [15],8 µg/mL
same,IC50,[16],0.00312 µg/mL
same,Ki,[16],0.00167 µg/mL
same,IC50,[17],0.00796 µg/mL
same,Ki,[17],0.00239 µg/mL
same,MIC,Candida albicans [18],4 µg/mL
same,MIC,Candida albicans [19],4 µg/mL
same,MIC,Candida albicans [20],2 µg/mL
same,MIC,Candida albicans [21],0.16 µg/mL
same,MIC,Candida albicans [22],8 µg/mL
same,MIC,Candida albicans [23],4 µg/mL
same,Km,Candida albicans [24],98 µM
same,Vmax,Candida albicans [24],3.12 nmol/min
same,Km,Candida albicans [25],116 µM
same,Vmax,Candida albicans [25],5.54 nmol/min
same,MIC,Candida albicans [26],0.44 µg/mL
same,MIC,Candida albicans [27],2 µg/mL
same,MIC,Candida albicans [28],8 µg/mL
same,IC50,[29],0.00676 µg/mL
same,Ki,[29],0.0167 µg/mL
